Assay results from ChEMBL document CHEMBL4765240, “Design, Synthesis, and Immunological Evaluation of a Multicomponent Construct Based on a Glycotripeptoid Core Comprising B and T Cell Epitopes and a Toll-like Receptor 7 Agonist That Elicits Potent Immune Responses” (J Med Chem, 2018).
Calls of active or inactive are those of the source. The rule behind the calls is not given here. Numbered stars: 1 amine (or outer) side, 2 acyl side, 3 side chain; on linkers, the order of the positions; unused ones are H or OH. Square brackets hold non-standard residues; d marks the D form. Peptide text beside a SMILES is read from it. * marks the point of attachment. X4 = O=C(CCN(CCCO[C@H]1O[C@H](CO)[C@@H](O)[C@H](O)[C@@H]1O)[*:1])[*:2]; X3 = COCCOc1nc(N)c2[nH]c(=O)n(Cc3ccc(C(=O)*)cc3)c2n1; X2 = O=C(CCCCCn1cc(CN[*:1])nn1)[*:2]; Ahx = NCCCCCC(=O)O

Tests used:
Bone marrow cell [1] = test: Adjuvanted-antitumor vaccine activity in C57BL/6 mouse bone marrow derived cells assessed as induction of IL-12 production at 10^-4 to 10^1 ug/ml incubated for 48 hrs by ELISA; assay type: functional, cell-based; conditions: dose 0.0001-10 µg/ml
In short: (§1)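 BMDCs from C57BL/6 bone marrow grown 6 days in 2-ME/10% FCS RPMI with GM-CSF-containing supernatant, about 60−70% CD11c⁺CD11b⁺. 10⁵ cells incubated at 37 °C for 48 h with increasing compound concentrations. IL-12p40 and IL-6 measured in supernatants by ELISA.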

Bone marrow cell [2] = test: Adjuvanted-antitumor vaccine activity in C57BL/6 mouse bone marrow derived cells assessed as induction of IL-6 production at 10^-4 to 10^1 ug/ml incubated for 48 hrs by ELISA; assay type: functional, cell-based; conditions: dose 0.0001-10 µg/ml; in short: as §1
Mus musculus [3] = organism: Mus musculus; test: Immuno-adjuvant activity in C57BL/6 mouse assessed as antibody response to (2R,8R,11S,14R,20R)-14-(2-amino-2-oxoethyl)-20-((2S,5R,8S,11R,14S,17R,20S,23R,26S)-5,14-bis((1H-imidazol-5-yl)methyl)-36-(4-(22-(4-((6-amino-2-(2-methoxyethoxy)-8-oxo-7H-purin-9(8H)-yl)methyl)phenyl)-3,7,11,15,22-pentaoxo-6-(3-((2S,3S,4S,5S,6R)-3,4,5-trihydroxy-6-(hydroxymethyl)tetrahydro-2H-pyran-2-yloxy)propyl)-10,14-bis(3-((2S,3S,4S,5S,6S)-3,4,5-trihydroxy-6-(hydroxymethyl)tetrahydro-2H-pyran-2-yloxy)propyl)-2,6,10,14,21-pentaazadocosyl)-1H-1,2,3-triazol-1-yl)-23-(3-amino-3-oxopropyl)-29-sec-butyl-26-(hydroxymethyl)-17-isopropyl-2,8,11,20-tetramethyl-4,7,10,13,16,19,22,25,28,31-decaoxo-3,6,9,12,15,18,21,24,27,30-decaazahexatriacontanamido)-17-sec-butyl-11-(2-carboxyethyl)-2-(3-guanidinopropyl)-8-methyl-4,7,10,13,16,19-hexaoxo-3,6,9,12,15,18-hexaazatricosane-1,23-dioic acid by measuring serum IgG levels at 11 .7 nmol, ID at day 0 and day 21 and measured post second dose; assay type: functional, organism-based
In short: (§2)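 Female C57BL/6 mice, 6 weeks old, were immunized intradermally with 11.7 nmol on days 0 and 21, and sera were taken on day 28. IgG was measured by ELISA on plates coated at 1 μg/mL, with the biotinylated Tn peptide captured on streptavidin plates for 1 h at 37 °C. Serum dilution series were detected with anti-mouse IgG-HRP and OPD/H2O2, read at 492 nm. Titer is the log10 of the highest dilution giving twice the absorbance of naive serum at 1/100, reported as mean SD.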

Bone marrow cell [4] = test: Adjuvanted-antitumor vaccine activity in C57BL/6 mouse bone marrow derived cells assessed as induction of T cell activation at 10^-4 to 10^1 ug/ml incubated for 3 days in presence of mouse OT2-derived CD4+ T cell by ELISA; conditions: dose 1.0 µg/ml, time 72.0 hrs
Mus musculus [5] = organism: Mus musculus; test: Adjuvanted-antitumor vaccine activity in C57BL/6 mouse assessed as induction of OT2-T cell mediated IL-5 production in splenocytes at 11.7 nmol, ID followed by stimulation with OVA(323 to 339) peptide incubated for 48 hrs by ELISA; assay type: functional, organism-based
In short: (§3)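 OT-II CD4⁺ T cells (2 × 10⁵) transferred into C57BL/6 mice (n = 3 per group), then 11.7 nmol per mouse given intradermally. Splenocytes harvested at day 5, cultured at 5 × 10⁵ per well with or without OVA 323−339 (1 μg/mL) at 37 °C for 48 h. IFN-γ and IL-5 measured in supernatants by ELISA.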

Mus musculus [6] = organism: Mus musculus; test: Immuno-adjuvant activity in C57BL/6 mouse assessed as antibody response to OVA peptide by measuring serum IgG levels at 11 .7 nmol, ID at day 0 and day 21 and measured post second dose; assay type: functional, organism-based; conditions: time 21.0 day
Mus musculus [7] = organism: Mus musculus; test: Immuno-adjuvant activity in immunized-C57BL/6 mouse assessed as antibody recognition in sera against 22 at 11 .7 nmol, ID at day 1 and day 20 and measured post second dose on day 27; assay type: functional, organism-based
In short: (§4)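 C57BL/6 mice, n = 3 per group, received 11.7 nmol intradermally on days 1 and 20, and sera were taken on day 27. ELISA plates were coated at 1 μg/mL with the peptoid or the biotinylated Tn3G7K, the latter on streptavidin plates for 1 h at 37 °C. Serially diluted sera were detected with anti-mouse IgG-HRP and OPD, read at 492 nm. Log10 titer is the dilution giving twice the absorbance of 1/100 naive serum.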

Mus musculus [8] = organism: Mus musculus; test: Adjuvanted-antitumor vaccine activity in C57BL/6 mouse assessed as induction of OT2-T cell mediated IFNgamma production in lymph node at 11.7 nmol, ID incubated for 5 days by anti-IFNgamma staining based flow cytometry; assay type: functional, organism-based; conditions: time 5.0 day
In short: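 Lymph node cells taken at day 5, 5 × 10⁵ per well, restimulated 2 h at 37 °C with 50 μg/mL OVA 323−339 plus GolgiPlug. Fixed, permeabilized, stained with anti-CD4, anti-CD3 and anti-IFNγ; flow cytometry.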

Mus musculus [9] = organism: Mus musculus; test: Immuno-adjuvant activity in immunized-C57BL/6 mouse assessed as antibody recognition in sera against 21 at 11 .7 nmol, ID at day 1 and day 20 and measured post second dose on day 27; assay type: functional, organism-based; in short: as §4
Mus musculus [10] = organism: Mus musculus; test: Immuno-adjuvant activity in immunized-C57BL/6 mouse assessed as antibody recognition in sera against Tn3G7K at 11 .7 nmol, ID at day 1 and day 20 and measured post second dose on day 27; assay type: functional, organism-based; in short: as §4
Mus musculus [11] = test: Adjuvanted-antitumor vaccine activity in C57BL/6 mouse assessed as fold increase in OT-2 T cells in spleen at 11.7 nmol, ID coadministered with OT2-derived CD4+ T cell after 5 days […]; assay type: functional; conditions: for fold change (FC): time 5 day
In short: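 2 × 10⁵ OT-II CD4⁺ T cells (from OT-II Rag2 TCR-transgenic knockout mice) transferred into C57BL/6 mice (6−10 weeks, n = 3 per group), then intradermal immunization with 11.7 nmol per mouse. Spleen collected after 5 days; OT-II cells counted by flow cytometry with anti-CD4, anti-Vα2 and anti-Vβ5.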

Mus musculus [12] = organism: Mus musculus; test: Immuno-adjuvant activity in C57BL/6 mouse assessed as antibody response to Tn3G7K by measuring serum IgG levels at 11 .7 nmol, ID at day 0 and day 21 and measured post second dose; assay type: functional, organism-based; conditions: time 21.0 day; in short: as §2
Mus musculus [13] = organism: Mus musculus; test: Adjuvanted-antitumor vaccine activity in C57BL/6 mouse assessed as induction of OT2-T cell mediated IFNgamma production in splenocytes at 11.7 nmol, ID followed by stimulation with OVA(323 to 339) peptide after 48 hrs by ELISA; assay type: functional, organism-based; in short: as §3
Mus musculus [14] = organism: Mus musculus; test: Adjuvanted-antitumor vaccine activity in C57BL/6 mouse assessed as induction of OT2-T cell mediated IFNgamma production in lymph node at 1 ug/ml, ID incubated for 5 days by anti-IFNgamma staining based flow cytometry; assay type: functional, organism-based; conditions: dose 1.0 µg/ml, time 5.0 day
CD4+ve Th = test: Cytotoxicity against OT2 mouse CD4-positive T cells xenografted in C57BL/6 mouse assessed as reduction in cell viability in splenocytes by flow cytometry analysis; assay type: cell-based; conditions: in vivo

## CC[C@H](C)[C@H](NC(=O)CCCCCn1cc(CNC(=O)CCN(CCCO[C@H]2O[C@H](CO)[C@H](O)[C@H](O)[C@H]2NC(C)=O)C(=O)CCN(CCCO[C@H]2O[C@H](CO)[C@H](O)[C@H](O)[C@H]2NC(C)=O)C(=O)CCN(CCCO[C@H]2O[C@H](CO)[C@H](O)[C@H](O)[C@H]2NC(C)=O)C(=O)CCCCCNC(=O)c2ccc(Cn3c(=O)[nH]c4c(N)nc(OCCOC)nc43)cc2)nn1)C(=O)N[C@@H](CO)C(=O)N[C@@H](CCC(N)=O)C(=O)N[C@@H](C)C(=O)N[C@H](C(=O)N[C@@H](Cc1cnc[nH]1)C(=O)N[C@@H](C)C(=O)N[C@@H](C)C(=O)N[C@@H](Cc1cnc[nH]1)C(=O)N[C@@H](C)C(=O)N[C@@H](CCC(=O)O)C(=O)N[C@H](C(=O)N[C@@H](CC(N)=O)C(=O)N[C@@H](CCC(=O)O)C(=O)N[C@@H](C)C(=O)NCC(=O)N[C@@H](CCCNC(=N)N)C(=O)O)[C@@H](C)CC)C(C)C (HELM PEPTIDE1{[COCCOc1nc(N)c2[nH]c(=O)n(Cc3ccc(C(=O)NCCCCCC(=O)N(CCCO[C@H]4O[C@H](CO)[C@H](O)[C@H](O)[C@H]4NC(C)=O)CCC(=O)N(CCCO[C@H]4O[C@H](CO)[C@H](O)[C@H](O)[C@H]4NC(C)=O)CCC(=O)N(CCCO[C@H]4O[C@H](CO)[C@H](O)[C@H](O)[C@H]4NC(C)=O)CCC(=O)[*:2])cc3)c2n1].[O=C(CCCCCn1cc(CN[*:1])nn1)[*:2]].I.S.Q.A.V.H.A.A.H.A.E.I.N.E.A.G.R}$$$$V2.0)
Bone marrow cell [1]
  Activity: Active
Bone marrow cell [2]
  Activity: Active
Mus musculus [3]
  Activity: Active
Bone marrow cell [4]
  Activity: Active
Mus musculus [5]
  Activity: inactive
Mus musculus [6]
  Activity: inactive
Mus musculus [7]
  Activity: Active
Mus musculus [8]
  Activity: Active
Mus musculus [9]
  Activity: Active
Mus musculus [10]
  Activity: inactive
Mus musculus [11]
  fold change (FC): 30
Mus musculus [12]
  Activity: inactive
Mus musculus [13]
  Activity: Active

## COCCOc1nc(N)c2[nH]c(=O)n(Cc3ccc(C(=O)NCCCCCC(=O)N(CCCO[C@H]4O[C@H](CO)[C@H](O)[C@H](O)[C@H]4NC(C)=O)CCC(=O)N(CCCO[C@H]4O[C@H](CO)[C@H](O)[C@H](O)[C@H]4NC(C)=O)CCC(=O)N(CCCO[C@H]4O[C@H](CO)[C@H](O)[C@H](O)[C@H]4NC(C)=O)CCC(=O)OC(C)(C)C)cc3)c2n1
Bone marrow cell [1]
  Activity: Active
Bone marrow cell [2]
  Activity: Active
Mus musculus [6]
  Activity: inactive
Mus musculus [12]
  Activity: inactive
Mus musculus [14]
  Activity: inactive

## CC(=O)N[C@H]1[C@@H](OCCCNCCC(=O)N(CCCO[C@H]2O[C@H](CO)[C@H](O)[C@H](O)[C@H]2NC(C)=O)CCC(=O)N(CCCO[C@H]2O[C@H](CO)[C@H](O)[C@H](O)[C@H]2NC(C)=O)CCC(=O)OC(C)(C)C)O[C@H](CO)[C@H](O)[C@@H]1O
Bone marrow cell [1]
  Activity: inactive
Bone marrow cell [2]
  Activity: inactive

## CC[C@H](C)[C@H](NC(=O)CCCCCn1cc(CNC(=O)CCN(CCCO[C@H]2O[C@H](CO)[C@@H](O)[C@H](O)[C@@H]2O)C(=O)CCN(CCCO[C@H]2O[C@H](CO)[C@@H](O)[C@H](O)[C@@H]2O)C(=O)CCN(CCCO[C@H]2O[C@H](CO)[C@@H](O)[C@H](O)[C@@H]2O)C(=O)CCCCCNC(=O)c2ccc(Cn3c(=O)[nH]c4c(N)nc(OCCOC)nc43)cc2)nn1)C(=O)N[C@@H](CO)C(=O)N[C@@H](CCC(N)=O)C(=O)N[C@@H](C)C(=O)N[C@H](C(=O)N[C@@H](Cc1cnc[nH]1)C(=O)N[C@@H](C)C(=O)N[C@@H](C)C(=O)N[C@@H](Cc1cnc[nH]1)C(=O)N[C@@H](C)C(=O)N[C@@H](CCC(=O)O)C(=O)N[C@H](C(=O)N[C@@H](CC(N)=O)C(=O)N[C@@H](CCC(=O)O)C(=O)N[C@@H](C)C(=O)NCC(=O)N[C@@H](CCCNC(=N)N)C(=O)O)[C@@H](C)CC)C(C)C ({X3-Ahx}-[X4][X4][X4][X2]ISQAVHAAHAEINEAGR-OH)
Bone marrow cell [1]
  Activity: Active
Bone marrow cell [2]
  Activity: Active
Bone marrow cell [4]
  Activity: Active
Mus musculus [5]
  Activity: inactive
Mus musculus [7]
  Activity: Active
Mus musculus [8]
  Activity: Active
Mus musculus [9]
  Activity: Active
Mus musculus [10]
  Activity: inactive
Mus musculus [11]
  fold change (FC): 30
Mus musculus [13]
  Activity: Active

## CC[C@H](C)[C@H](N)C(=O)N[C@@H](CO)C(=O)N[C@@H](CCC(N)=O)C(=O)N[C@@H](C)C(=O)N[C@H](C(=O)N[C@@H](Cc1cnc[nH]1)C(=O)N[C@@H](C)C(=O)N[C@@H](C)C(=O)N[C@@H](Cc1cnc[nH]1)C(=O)N[C@@H](C)C(=O)N[C@@H](CCC(=O)O)C(=O)N[C@H](C(=O)N[C@@H](CC(N)=O)C(=O)N[C@@H](CCC(=O)O)C(=O)N[C@@H](C)C(=O)NCC(=O)N[C@@H](CCCNC(=N)N)C(=O)O)[C@@H](C)CC)C(C)C [ovalbumin peptide] (H-ISQAVHAAHAEINEAGR-OH)
CD4+ve Th
  Activity: Non-Toxic
Mus musculus [11]; time 5.0 day
  Activity: inactive
Mus musculus [14]
  Activity: inactive

## COCCOc1nc(N)c2[nH]c(=O)n(Cc3ccc(C(=O)O)cc3)c2n1
Bone marrow cell [1]
  Activity: inactive
Bone marrow cell [2]
  Activity: inactive
